According to ChEMBL document CHEMBL2375256, “Functionalized indoleamines as potent, drug-like inhibitors of isoprenylcysteine carboxyl methyltransferase (Icmt)” (Eur J Med Chem, 2013):
≈ marks a conversion by molar mass, not a printed value.

Columns and labels:
[1] = test system: MDA-MB-231; assay: Antiproliferative activity against human MDA-MB-231 cells after 72 hrs […]; assay type: functional, cell-based; settings: MDA-MB-231, 72 h
[2] = target: Protein-S-isoprenylcysteine O-methyltransferase (Homo sapiens, UniProt O60725); assay: Inhibition of recombinant Icmt (unknown origin) expressed in Sf9 cells assessed as transfer of methyl group from [3H]-S-adenosylmethionine to [3H]-biotin-S-farnesyl-L-cysteine after 30 mins
Sequence of Protein-S-isoprenylcysteine O-methyltransferase (O60725 whole entry): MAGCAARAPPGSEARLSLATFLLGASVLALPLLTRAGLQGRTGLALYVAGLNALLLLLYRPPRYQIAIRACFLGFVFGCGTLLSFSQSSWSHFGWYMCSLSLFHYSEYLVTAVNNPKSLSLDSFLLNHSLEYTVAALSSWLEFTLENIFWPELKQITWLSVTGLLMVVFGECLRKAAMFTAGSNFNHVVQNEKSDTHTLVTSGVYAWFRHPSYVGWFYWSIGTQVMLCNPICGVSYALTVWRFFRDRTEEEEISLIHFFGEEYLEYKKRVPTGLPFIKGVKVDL
Procedure, shortened: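 Icmt membrane protein was diluted to 0.03 mg/mL in 70 mM HEPES, 100 mM NaCl, 5 mM MgCl2, 3 mM DTT, pH 7.5, and preincubated with inhibitor. The reaction was started with a mix of BFC, SAM and [3H]SAM and run 30 min at 37 °C. It was quenched with excess SAM, captured on streptavidin SPA beads overnight at ambient temperature, and counted. IC50 was taken from % activity versus log concentration, with two independent determinations.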

[3] = Half life in rat liver microsomes at 3 uM; assay type: ADME, Microsome
Procedure, shortened: (§1)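 Compound at 3 µM was incubated with pooled male rat liver microsomes (0.3 mg protein/mL) in 0.1 M phosphate buffer pH 7.4 with 1 mM EDTA. The reaction was started with NADPH (1 mM final) at 37 °C and sampled at 0, 5, 15, 30 and 45 min.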

[4] = Intrinsic clearance in rat liver microsomes at 3 uM; assay type: ADME, Microsome; settings: read-out: CLH; procedure, shortened: as §1
[5] = Aqueous solubility of the compound at pH 7.4 after 24 hrs agitation; assay type: physicochemical
[6] = test system: IMR-90; assay: Antiproliferative activity against human IMR90 cells after 72 hrs […]; assay type: cell-based; settings: IMR-90, 72 h
[7] = test system: HepG2; assay: Antiproliferative activity against human HepG2 cells after 72 hrs […]; assay type: functional, cell-based; settings: HepG2, 72 h
[8] = test system: PC-3; assay: Antiproliferative activity against human PC3 cells after 72 hrs […]; assay type: functional, cell-based; settings: PC-3, 72 h
[9] = test system: MIA PaCa-2; assay: Antiproliferative activity against human MIAPaCa2 cells after 72 hrs by MTT assay; assay type: functional, cell-based; settings: MIA PaCa-2, 72 h

Row | SMILES | IC50 [1] [µM] | IC50 [8] [µM] | also measured
1 | CCCCCCCCn1cc(CN(CC)CC)c2cc(F)ccc21 | 7.36 | – | IC50 [2]: 4.42 µM
2 | CCCCCCCCn1cc(CN(CC)CC)c2cc(-c3cccc(O)c3)ccc21 | 18.1 | 14.9 | –
3 | CCCCCCCCn1cc(CN(CC)CC)c2cc(-c3ccc(C#N)cc3)ccc21 | 10.8 | 6.11 | –
4 | CCCCCCCCn1cc(CN(CC)CC)c2cc(-c3ccc(S(C)(=O)=O)cc3)ccc21 | 5.56 | 4.74 | –
5 | CCCCCCCCn1cc(CN(CC)CC)c2cc(-c3ccc(S(=O)(=O)NC)cc3)ccc21 | 10.2 | – | –
6 | CCCCCCCCn1cc(CN(CC)CC)c2cc(-c3cccnc3)ccc21 | 5.5 | 5.84 | IC50 [6]: 5.52 µM
7 | CCCCCCCCn1cc(CN(CC)CC)c2cc(-c3cncnc3)ccc21 | 11.1 | 8.47 | IC50 [6]: 9.84 µM
8 | CCCCCCCCn1cc(CN(CC)CC)c2c(F)cccc21 | 7.5 | – | –
9 | CCCCCCCCn1cc(CN(CC)CC)c2ccc(F)cc21 | 9.14 | – | IC50 [2]: 2.22 µM
10 | CCCCCCCCn1cc(CN(CC)CC)c2cccc(F)c21 | 8.87 | – | –
11 | CCCCCCCCn1cc(CC(N)=O)c2cc(-c3cccc(C)c3)ccc21 | 22.1 | 21.3 | half-life at 3 µM [3]: 44.8 min; microsomal CLint at 3 µM [4]: 53.6 µL/min/mg; IC50 [7]: 19.3 µM

Stronger by IC50 [1], values ahead:

Row | IC50 [1] [µM] | IC50 [8] [µM] | SMILES | also measured
12 | 5.14 | 6.31 | CCCCCCCCn1cc(CN(CC)CC)c2cc(-c3cccc(C)c3)ccc21 | half-life at 3 µM [3]: 26.9 min; microsomal CLint at 3 µM [4]: 85.8 µL/min/mg; solubility at 24 h [5]: 1.1 µM (≈ 0.445 µg/mL); IC50 [6]: 5.26 µM; IC50 [7]: 4.9 µM
13 | 2.52 | 1.92 | CCCCCCCCn1cc(CN(CC)CC)c2cc(-c3ccc(N(C)C)nc3)ccc21 | IC50 [2]: 1.63 µM
14 | 5.14 | 5.88 | CCCCCCCCn1cc(CN(CC)CC)c2cc(-c3ccncc3F)ccc21 | IC50 [2]: 0.96 µM
15 | 3.85 | 5.74 | CCCCCCCCn1cc(CN(CC)CC)c2cc(-c3cnc(C#N)nc3)ccc21 | –
16 | 2.48 | 2.55 | CCCCCCCCn1cc(CN(CC)CC)c2cc(-c3cnc(N)nc3)ccc21 | half-life at 3 µM [3]: 11.3 min; microsomal CLint at 3 µM [4]: 204 µL/min/mg; IC50 [6]: 2.65 µM; IC50 [9]: 1.6 µM; IC50 [7]: 1.65 µM
